VIM-2 inh: inhibitors of Pseudomonas aeruginosa VIM-2 metallo-beta-lactamase; purified VIM-2, nitrocefin hydrolysis, epi-absorbance fluorescence; inhibition, % at 5.6 µM; 290,000 tested, 0.89% active; AID 1527;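 active = inhibition above the mean of all tested compounds plus 3 SD, cutoff set per screening run, cut at about 7.5% in these data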;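 note: red hydrolysis product quenches plate fluorescence so inhibitors raise well fluorescence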
IMP-1 inh: blocks Pseudomonas aeruginosa IMP-1 metallo-beta-lactamase; AID 1556; inhibition, % at 5.6 µM; purified IMP-1, nitrocefin hydrolysis, epi-absorbance fluorescence; 290,000 tested, 0.45% active;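 active = inhibition above the mean plus 3 SD of all compounds in the same screening run, cut at about 4.5% in these data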
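Test system: recombinant IMP-1 enzyme, purified / Medium: HEPES buffer pH 7.1 with ZnSO4 and Brij 35 / Doses: single dose, 5.6 µM / Times: 25 °C, 15 min preincubation, 25 min reaction / Detection: Epi-absorbance via hydrolysed-nitrocefin quenching of white-plate fluorescence, 480/530 nm, EDTA stop / Evaluation: percent inhibition from optical density relative to buffer-blank wells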
PfM18AAP inh: blocks P. falciparum M18 aspartyl aminopeptidase; inhibition, % at 7.35 µM; recombinant PfM18AAP, H-Glu-NHMec fluorogenic cleavage; 290,000 tested, 1.2% active; AID 1822;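 active = inhibition above the campaign mean inhibition over all tested compounds plus 3 SD, cut at about 28% in these data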
CTSL1 counter: blocks F. hepatica cathepsin L1 in PFM18AAP counter-screen | AID 1906 | 300,000 tested, 0.49% active | recombinant F. hepatica cathepsin L1, Z-Leu-Arg-MCA fluorescence | inhibition, % at 5.96 µM;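 active = inhibition above the mean of all tested compounds plus 3 SD, set per screening campaign, cut at about 17% in these data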
Of the large screens only hits and unclear results are named; the others gave an inactive call. Only some compounds are listed: those with a hit (about 2.7% of all), similar ones and a draw of the others.

Cc1c(OCC(=O)N[C@@H](Cc2ccccc2)C(=O)O)ccc2c1oc(=O)c1ccccc12	VIM-2 inh 12
Cc1cc(C)n(CC(=O)n2c3ccccc3c3ccccc32)n1	none
Cn1nc([N+](=O)[O-])nc1Sc1nnc(-c2ccccc2)o1	CTSL1 counter 63
O=C(CNC(=O)C1CCCCC1)OCC(=O)c1ccc(Br)cc1	none (no result: CTSL1 counter)
CC1(C)CC(=O)CC(=Nc2ccc(C(=O)O)cc2)C1	none
CNc1oc(Cc2ccccc2)nc1S(=O)(=O)c1ccccc1	CTSL1 counter 22.5
Cc1cccn2c(=O)c3cc(C(=O)N4CCOCC4)n(C)c3nc12	VIM-2 inh 8.2
CN(C)c1ccc(O)c2c1CC1CC3C(N(C)C)C(=O)C(C(N)=O)=C(O)[C@@]3(O)C(=O)C1=C2O (stereo not given in full)	none (no result: VIM-2 inh, IMP-1 inh, PfM18AAP inh)
O=C1C=C(Nc2ccccc2)c2ccccc2C1=O	none (no result: CTSL1 counter)
CN1C(=O)CS(=O)c2ccc(C(=O)NCCC3=CCCCC3)cc21 (stereo not given)	PfM18AAP inh 30
Fc1ccccc1NC(=S)NNc1ncc(C(F)(F)F)cc1Cl	PfM18AAP inh 28
CCc1ccc(C(=O)CN(C#N)c2nc(C)cc(C)n2)cc1	CTSL1 counter 58.3
CC(C)NC(=O)c1nn2c(C(F)(F)F)cc(-c3ccco3)nc2c1Cl	none
CN1CCN(CC(=O)n2c3c(c4ccccc42)CCCC3)CC1	VIM-2 inh 9.9
Cc1ccc(NC2=C/C(=N/S(=O)(=O)c3cccs3)c3ccccc3C2=O)cc1	CTSL1 counter 59.9
CC(=O)c1nc(N2C(=O)CC(Cc3cc(C)cc(C)c3)C2=O)sc1C (stereo not given)	none
Cc1c(Cc2ccccc2)sc(/N=C/c2c(O)ccc3ccccc23)c1C(N)=O	PfM18AAP inh 42
COc1ccc2c(c1)c(=O)oc1cc3occ(C(C)(C)C)c3cc12	IMP-1 inh 22.0
O=C1c2ccccc2C(=O)N1Nc1ccc([N+](=O)[O-])cc1[N+](=O)[O-]	IMP-1 inh 4.5
COc1ccc(C[C@H]2COC(=O)[C@@H]2Cc2ccc(OC3OC(CO)C(O)C(O)C3O)c(OC)c2)cc1OC (stereo not given in full)	none
CCOc1ccc(Br)cc1S(=O)(=O)Nc1ccc(Cl)c(S(=O)(=O)N(CC)c2ccccc2)c1	CTSL1 counter 16.7
Cc1nn(-c2ccc(Cl)cc2Cl)c(=O)c2ccccc12	none
Nc1nc(/C=C/c2ccc(F)cc2)nc(-c2ccccc2O)n1	none
Cc1ccc(-n2cnnn2)c2cccnc12	none
CCC(=O)Nc1nc2ccc(NC(C)=O)cc2s1	IMP-1 inh 6.2
Cc1cc(C)n(-c2cccc(Cl)c2C#N)n1	VIM-2 inh 8.7
CCC(Sc1nc(C)cc(C)n1)C(=O)Nc1nccs1 (stereo not given)	none
c1cc2c(cc1-c1csc(NNC3=NCCCCC3)n1)OCCO2	PfM18AAP inh 41
CC(O)[C@H](NC(=O)C1(c2ccccc2)CCN(C(=O)OC(C)(C)C)CC1)C(=O)O (stereo not given in full)	CTSL1 counter 30
Cc1ccc2nc3c(cc(C(=O)NC4CCCC4)c(=N)n3C3CCCCC3)c(=O)n2c1	VIM-2 inh 12.2
Cc1ccccc1NC(=O)c1c(C)[nH]c(=S)c(C#N)c1-c1ccco1	IMP-1 inh 17
CC(=O)Nc1ccc(S(=O)(=O)/N=C2\C(=O)c3ccccc3C([O-])=C2n2cc[n+](-c3ccccn3)c2)cc1	CTSL1 counter 31.4
N#CC(C(=O)NCc1ccccc1)c1nc2ccccc2nc1N1CCCC1 (stereo not given)	IMP-1 inh 8.2
Cc1ccc(S(=O)(=O)/N=C2\C(=O)c3ccccc3C([O-])=C2n2cc[n+](CCC(C)C)c2)cc1	none
CCc1ccc(NC(=O)CN2C(=O)C(=O)N(Cc3ccccc3)C2=O)cc1	none
Fc1ccc(-c2ccc(CNCc3ccccn3)o2)cc1	VIM-2 inh 11.0
O=C1/C(=C/c2ccco2)SC(=S)N1C1CCS(=O)(=O)C1 (stereo not given)	PfM18AAP inh 31
COC(=O)C1CCN(C(=O)c2oc3c(Cl)cc(C)cc3c2C)CC1	none
O=C(Nc1cccn(Cc2c(F)cccc2Cl)c1=O)NC1CCCCC1	PfM18AAP inh 28.3
CN(C(=O)COC(=O)c1nc(Cl)c(Cl)c(Cl)c1Cl)C1CCS(=O)(=O)C1 (stereo not given)	none (no result: CTSL1 counter)
Cn1c(CS/C(N)=N/N=C/c2ccccc2)c(Br)c(=O)n1-c1ccccc1	CTSL1 counter 37
Oc1c(Br)cc(Br)cc1CNc1cccc2cccnc12	IMP-1 inh 16, PfM18AAP inh 33, CTSL1 counter 29
CCN(CC)c1ccc(C=Nc2ccc(N(C)C)cc2)c(O)c1	none
CC(=O)c1ccc(S(=O)(=O)N2CCN(C(=O)CSC(=S)N3CCCC3)CC2)cc1	none (no result: VIM-2 inh, IMP-1 inh, PfM18AAP inh)
O=C(COc1cccnc1[N+](=O)[O-])Nc1cccc(S(=O)(=O)N2CCCCC2)c1	none
COc1cccc(C2c3[nH]c4ccccc4c3C[C@H]3C(=O)N(c4ccccc4C(=O)NCCCN4CCOCC4)C(=O)N23)c1 (stereo not given in full)	none
CC(=O)Nc1nc(SCC(=O)Nc2nnc(C)s2)[nH]c(=O)c1NC(=O)c1cccs1	none
COc1ccc(-c2cn[nH]c2-c2ccc(OC)cc2O)cc1	none
CCOC(=O)CCC(=O)N1CCOCCOCCN(C(=O)CCC(=O)OCC)CCOCCOCC1	none
CCOC(=O)c1cnc2c(ccc3ccccc32)c1NCCO	none
C/C(=N\O)c1noc(C)c1C(=O)Nc1nccs1	VIM-2 inh 12
COc1cc(/C=N/Nc2ccccc2)ccc1O	none
Cc1cc(Nc2ccc(Br)c(C)c2)n2nc(C)nc2n1	VIM-2 inh 10
CCOC(=O)c1nn(-c2ccccc2)c(=O)c2c(N)scc12	none
Cc1cc(C)cc(N(C(=O)CNC(=O)c2ccco2)C(C(=O)NC2CCCCC2)c2ccncc2)c1 (stereo not given)	none
COc1ccc(N=Cc2c(O)c3ccccc3n2C(C)=O)cc1	none
COc1ccc(/C=N/n2c(SC)nnc2-c2ccccc2)c(OC)c1OC	VIM-2 inh 23 (no result: CTSL1 counter)
c1ccc(CNc2ccc3c(c2)ncn3C2CCCCC2)nc1	none
CCC1(CC)NC(=O)N(CC(=O)OCC(=O)c2ccccc2OC)C1=O	none (no result: VIM-2 inh, IMP-1 inh, PfM18AAP inh)
CCC(CC)C(=O)NCc1ccccc1Cl	none
Cc1c(C)c2cc(Cl)c(O)c(CN3CCCC(C)C3)c2oc1=O (stereo not given)	none
COc1ccccc1Nc1c2c(nc3ccc(N)cc13)CCCC2	VIM-2 inh 8.7
CN(C)C1=C(Cl)C(=O)N(c2ccc(Cl)c(Cl)c2)C1=O	CTSL1 counter 38
O=C(COc1ccc2c3c(c(=O)oc2c1)CCCC3)NCCCN1CCCC1=O	none
Cc1cccc(N(CC(=O)NC2CCCC2)C(=O)CCC(=O)Nc2ccccn2)c1	none
O=[N+]([O-])c1ccccc1N/N=C/c1c[nH]c2ccccc12	none
NC(=O)NNC(=S)Nc1cccc2ccccc12	PfM18AAP inh 50, CTSL1 counter 91
